The RNAGym collection of RNA variant scans (doi:10.1126/science.aae0568)
Fewer inactive variants are shown than the library holds.

B1: tRNA (parent)
chain: GUUCCGUUGGCGUAAUGGUAACGCGUCUCCCUCCUAAGGAGAAGACUGCGGGUUCGAGUCCCGUACGGAACG

Variants of: B1
Experiment: yeast fitness relative to wild type (ratio to wild type); higher = fitter; tRNA-Arg(CCU), competitive growth, 37 C, YPD
How it was run: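 Changes in genotype frequencies gave Darwinian fitness relative to wild type. Frequencies were read by 100-nucleotide paired-end sequencing of gene amplicons before and after pooled Saccharomyces cerevisiae strains, carrying tRNA-Arg(CCU) gene variants at the native locus, were competed in YPD at 37°C for 24 hours in six replicates. A genotype was kept only with ≥ 100 starting reads, and estimates < 0.5 were set to 0.5.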

Variant	yeast fitness
GUUCCGUUGGCGUAAUGGUAACGCGUAUCCCUCCUAAGGAGAAGACUACGGGUUCGAGUCCCGUACGGAACG [C27A G48A]	0.995
GUUCCGUUGGCGUAAUGGUAACGCGUAUCCCUCCUAAGGACACGACUGCGGGUUCGAGUCCCGUACGGAACG [C27A G41C A43C]	0.504
GUUCCGUUGGCGUAAUGGUAACGCGUAUCCCUCCUAAGGAGAAGACUGCGGGUUCAAGUCCCGUUAGGAACG [C27A G56A A65U C66A]	≤ 0.5
GUUCCGUUGGCGUAAUGGUAACGCGUAUCCCUCCUAAGGAGAAGACUGCGAGUUCGAGUCCCGUACGGAGCG [C27A G51A A70G]	≤ 0.5
GUUCCGUUGGCGUAAUGGUAACGCGUAUCCCUCCUAAGGAGAAGACUGCGGGUUCGAGUCCAGUACGGAACG [C27A C62A]	0.699
GUUCCGUUGGCGUAAUGGUAACGCGUAUCCCUCCUAAGGAGAAGACUGAGGGUUCGAGUCCCGUACGGAACG [C27A C49A]	0.749
GUUCCGUUGGCGUAAUGGUAACGCGUAUCCCUCCUAAGGAGAAGACUGUGGGUUCGAGUCCCGUACGGAACG [C27A C49U]	0.826
GUUCCGUUGGCGUAAUGGUAACGCGUAUCCCUCCUAAGGAGAAGACUGCAGGUUCGAGUCCCGUACGGAACG [C27A G50A]	0.848
GUUCCGUUGGCGUAAUGGUAACGCGUAUCCCUCCUAAGGAGAAGACUGCCGGUUCGAGUCCCGUACGGAACG [C27A G50C]	0.721
GUUCCGUUGGCGUAAUGGUAACGCGUAUCCCUCCUAAGGAGAAGACUGCGGGUUCGAGUGCCGUACGGAACG [C27A C60G]	0.657
GUUCCGUUGGCGUAAUGGUAACGCGUAUCCCUCCUAAGGAGAAGACUGCGGGUUCGAGUCCCAUACGGAACG [C27A G63A]	0.88
GUUCCGUUGGCGUAAUGGUAACGCGUAUCCCUCCUAAGGAAAAGUCUGCGGGUUCGAGGCCCGUACGGAACG [C27A G41A A45U U59G]	≤ 0.5
GUUCCGUUGGCGUAAUGGUAACGCGUAUCCCUCCUAAGGAAAAGACAGCGGGUUCGAGUCCCGUACGGUACG [C27A G41A U47A A69U]	≤ 0.5
GUUCCGUUGGCGUAAUGGUAACGCGUAUCCCUCCUAAGGAGAAGACUGCGGGUUCCAGUCCAGUCCGGAACG [C27A G56C C62A A65C]	0.611
GUUCCGUUGGCGUAAUGGUAACGCGUAUCCCUCCUAAGCAGAAGACUGCGGGUUCGUGUCCCGUACGGAACG [C27A G39C A57U]	≤ 0.5
GUUCCGUUGGCGUAAUGGUAACGCGUAUCCCUCCUAAGGAGAAGACUGCGGGUUUGAGUCCCGUACGGAACG [C27A C55U]	0.662
GUUCCGUUGGCGUAAUGGUAACGCGUAUCCCUCCUAAGCAGAAGACUGCGGGUUGGAGUCCCGUACGGAACG [C27A G39C C55G]	≤ 0.5
GUUCCGUUGGCGUAAUGGUAACGCGUAUCCCUCCUAACGAGAAGACUGCGGGUUCGAGUCCCGUACGUAACG [C27A G38C G68U]	≤ 0.5
GUUCCGUUGGCGUAAUGGUAACGCGUAUCCCUCCUAAGGAGAACACUGCGAGUUCGAGUCCCGUACGGAACG [C27A G44C G51A]	≤ 0.5

Variant	yeast fitness
GUUCCGUUGGCGUAAUGGUAACGCGUAUCCCUCCUAAGGAGAAGACUGCGGGUUCAAGUCCCGUACGGAACG [C27A G56A]	0.707
GUUCCGUUGGCGUAAUGGUAACGCGUAUCCCUCCUAAGGAGAAGACUGCGGUUUAGAGUCCCGUACGGAACG [C27A G52U C55A]	≤ 0.5
GUUCCGUUGGCGUAAUGGUAACGCGUAUCCCUCCUAAGGAGAAGACUGCGGGUUCGAGUCCUGUCCGGAACG [C27A C62U A65C]	0.63
GUUCCGUUGGCGUAAUGGUAACGCGUAUCCCUCCUAAGGACACGUCUGCGGGUUCGAGUCCCGUACGGAACG [C27A G41C A43C A45U]	≤ 0.5
GUUCCGUUGGCGUAAUGGUAACGCGUAUCCCUCCUAACGUGAAGACUGCGGGAUCGAGUCCCGUACGGAACG [C27A G38C A40U U53A]	≤ 0.5
GUUCCGUUGGCGUAAUGGUAACGCGUAUCCCUCCUAAGGAGAAGACUGCGGAUUCGAGUCCCGUACGGAACG [C27A G52A]	0.619
GUUCCGUUGGCGUAAUGGUAACGCGUAUCCCUCCUAAGGAGAACACUGCGGGUUCGAGACCCGUACGGAACG [C27A G44C U59A]	≤ 0.5
GUUCCGUUGGCGUAAUGGUAACGCGUAUCCCUCCUAAGGAGAAAACUGCGGGUUCGAGUCCCGUACGGCACG [C27A G44A A69C]	≤ 0.5
GUUCCGUUGGCGUAAUGGUAACGCGUAUCCCUCCUAAGGAGAAGACUGCGGGUUUGCGUCAGGUACGGAACG [C27A C55U A57C C61A C62G]	≤ 0.5
GUUCCGUUGGCGUAAUGGUAACGCGUAUCCCUCCUAAGGAGAAGACUGCGCGUUCGAGUCCCGUACGGAACG [C27A G51C]	0.704
GUUCCGUUGGCGUAAUGGUAACGCGUAUCCCUCCUAAGGAGAAGACUGCGGGUUCGAGUCCCGUAUGGAACG [C27A C66U]	0.868
GUUCCGUUGGCGUAAUGGUAACGCGUAUCCCUCCUAAGGAGAAGACUGCGGGUUCGAGUCCCGUAGGGAACG [C27A C66G]	0.673
GUUCCGUUGGCGUAAUGGUAACGCGUAUCCCUCCUAAGGAGAAGACUGCGGGUUCGAGUCCCGUAAGGAACG [C27A C66A]	0.565
GUUCCGUUGGCGUAAUGGUAACGCGUAUCCCUCCUAAGGAAAAGACAGCGGGUUCGAGUCCCGUACGGAACG [C27A G41A U47A]	≤ 0.5
GUUCCGUUGGCGUAAUGGUAACGCGUAUCCCUCCUAAGGACACGACUGCGGGUUCGAGUCCCGUACGGUACG [C27A G41C A43C A69U]	≤ 0.5
GUUCCGUUGGCGUAAUGGUAACGCGUAUCCCUCCUAAGGAGAAGACUGGGGGAUCGAGUCCAGUACGGAACG [C27A C49G U53A C62A]	0.571
GUUCCGUUGGCGUAAUGGUAACGCGUAUCCCUCCUAAGGAGAAGACUGCGGGUUCGAGUCUCGUACGCAACG [C27A C61U G68C]	≤ 0.5
GUUCCGUUGGCGUAAUGGUAACGCGUAUCCCUCCUAAGGAGAAGACUGCGGGUUCGAGUCGCGUACGGAACG [C27A C61G]	0.665
GUUCCGUUGGCGUAAUGGUAACGCGUAUCCCUCCUAAGGAGAAGACUGCGGGUUCGAGUCUCGUACGGAACG [C27A C61U]	0.891
